Test results as given in ChEMBL document CHEMBL3853359, “NO Photoreleaser-Deoxyadenosine and -Bile Acid Derivative Bioconjugates as Novel Potential Photochemotherapeutics” (ACS Med Chem Lett, 2016).
pIC50: −log10 of the molar value. Calls of active or inactive are those of the source. No cut-off for these calls is given here.

Assays:
[1] = Induction of NO release in phosphate buffer at 50 uM and pH 7.4 upon 1.5 mW/cm2 visible-light irradiation; type: physicochemical; conditions: pH 7.4, 50 µM
Summary of the method: (§1)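 NO was monitored directly in real time with an amperometric NO electrode (nanomolar sensitivity). Samples were 50 μM solutions in 10 mM phosphate buffer, pH 7.4, with 0.5% DMSO, kept in the dark and then illuminated with visible light (λ = 420 nm, 1.5 mW cm–2).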

[2] = Cytotoxicity against human fibroblasts assessed as cell growth inhibition incubated for 72 hrs under dark condition by MTT assay; type: toxicity, cell-based, Fibroblast
Summary of the method: (§2)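 MTT read-out after 72 h continuous exposure in the dark. Test concentrations were 10, 25 and 50 μM for K562 leukaemia and HCT116 colon carcinoma cells, and up to 100 μM for normal human skin fibroblasts. IC50 was taken from dose–response curves, as the mean ± SD of three independent experiments.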

[3] = Cytotoxicity against human HCT116 assessed as cell growth inhibition incubated for 72 hrs under dark condition by MTT assay; type: toxicity, cell-based, HCT-116; conditions: for IC50 at 72 h: HCT116 cells; for growth inhibition (GI): hct-116, 72 h; summary of the method: as §2
[4] = Stability of the compound in phosphate buffer at 50 uM and pH 7.4 under dark condition; type: physicochemical; conditions: pH 7.4, 50 µM; summary of the method: as §1
[5] = Cytotoxicity against human K562 assessed as cell growth inhibition incubated for 72 hrs under dark condition by MTT assay; type: toxicity, cell-based; conditions: for IC50 at 72 h: K562 cells; for growth inhibition (GI): k562, 72 h; summary of the method: as §2
[6] = Ratio of cytotoxicity against human HCT116 cells assessed as cell growth inhibition at 50 uM incubated for 72 hrs under dark condition by MTT assay to photocytotoxicity against human HCT116 cells assessed as cell growth inhibition at 50 uM incubated for 72 hrs after exposure to 7 mW/cm2 of light-irradiation for 40 mins by MTT assay
HCT-116 = test: (§3) Photocytotoxicity against human HCT116 cells assessed as cell growth inhibition incubated for 72 hrs after exposure to 7 mW/cm2 of light-irradiation for 40 mins by MTT assay; type: functional, cell-based
Summary of the method: (§4)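 HCT116 cells with compound were irradiated with visible light (λ = 420 nm, 7 mW cm–2) for 40 min, then incubated to 72 h. Growth inhibition was read by MTT. IC50 was taken from dose–response curves, as the mean ± SD of three independent experiments.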

[7] = as §3; type: functional, cell-based; conditions: HCT-116, light or radiation study; summary of the method: as §4
[8] = Photoreactivity of the compound in phosphate buffer assessed as photobleaching of visible band at 50 uM and pH 7.4 upon 7 mW/cm2 of light-irradiation measured up to 70 mins; type: physicochemical; conditions: pH 7.4, 70 min
Summary of the method: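 50 μM solutions in 10 mM phosphate buffer, pH 7.4, with 0.5% DMSO were irradiated at λ = 420 nm, 7 mW cm–2, from 0 to 70 min. Absorption spectral changes were recorded, and kinetic profiles were followed at λmax and fitted linearly.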

SMILES | Activity [1] | IC50 at 72 h [2] [µM] | IC50 at 72 h [3] [µM] | growth inhibition (GI) [3] | Stability [4] | IC50 at 72 h [5] [µM] | growth inhibition (GI) [5] | Ratio [6] | Activity (HCT-116) | pIC50 [7] | Activity [8]
Nc1ncnc2c1nc(SCCCCCNc1ccc([N+](=O)[O-])c(C(F)(F)F)c1)n2[C@H]1C[C@H](O)[C@@H](CO)O1 | Active | > 100 | 66.2 | Dose-dependent effect | Stable | 68.1 | Dose-dependent effect | 2 | Active | 4.51 | Active
C[C@H](CCC(=O)O)[C@H]1CC[C@H]2[C@@H]3[C@H](O)C[C@@H]4C[C@H](n5cc(CCCNc6ccc([N+](=O)[O-])c(C(F)(F)F)c6)nn5)CC[C@]4(C)[C@H]3CC[C@]12C |  | 32 | 21 |  |  | 24 |  |  |  |  | 
C[C@H](CCC(=O)O)[C@H]1CC[C@H]2[C@@H]3[C@@H](O)C[C@@H]4C[C@H](n5cc(CCCNc6ccc([N+](=O)[O-])c(C(F)(F)F)c6)nn5)CC[C@]4(C)[C@H]3CC[C@]12C | Active | > 100 | 14 | Dose-dependent effect | Stable | 31.6 | Dose-dependent effect |  |  |  | 
